# In ChEMBL document CHEMBL1275391, “Design, synthesis, and preclinical evaluation of new 5,6- (or 6,7-) disubstituted-2-(fluorophenyl)quinolin-4-one derivatives as potent antitumor agents” (J Med Chem, 2010):
# pIC50: −log10 of the molar value. The source made the active and inactive calls. The calls are words filed in the database; no cut-off is given here.
# Legend:
# [1] = Cytotoxicity against human Hep3B cells after 48 hrs by MTT assay; assay type: functional, cell-based, Hep 3B2
# How it was run: (§1)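 Cells exposed to a range of compound concentrations for 48 h, washed once with PBS, then incubated with MTT for 2 h. Formazan dissolved in DMSO and absorbance read at 570 nm. IC50 taken as the concentration giving 50% inhibition of proliferation.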
# [2] = system: NCI-H460; test: Cytotoxicity against human H460 cells after 48 hrs by MTT assay; assay type: functional, cell-based; settings: NCI-H460, 48 h; how it was run: as §1
# [3] = system: HCT-116; test: Cytotoxicity against human HCT116 cells after 48 hrs by MTT assay; assay type: functional, cell-based; settings: HCT-116, 48 h; how it was run: as §1
# [4] = system: HL-60; test: Cytotoxicity against human HL60 cells after 48 hrs by MTT assay; assay type: functional, cell-based; settings: HL-60, 48 h; how it was run: as §1
# [5] = system: Hep 3B2; test: Antitumor activity against human Hep3B cells xenografted in BALB/c nude mouse assessed as inhibition of tumor growth administered at 7.5 mg/kg, po qd for 5 times per week for 4 weeks; assay type: functional, organism-based; parameters: dose 7.5 mg/kg
# How it was run: (§2)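 Male Balb/c nude mice, 4-6 weeks, 18-20 g; 2 × 10^6 Hep3B cells in 0.1 mL injected subcutaneously into right flank. Dosing began when tumors exceeded 100 mm3 (day 0), given po or iv once daily, 5 days/week for 4 weeks, stopped day 28. Tumor volume (length × width² × 0.5) and body weight recorded every 7 days; T/C = (Tn − T0)/(Cn − C0) × 100%.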
# [6] = system: Hep 3B2; test: Antitumor activity against human Hep3B cells xenografted in BALB/c nude mouse assessed as inhibition of tumor growth administered at 7.5 to 30 mg/kg, po qd for 5 times per week for 4 weeks; assay type: functional, organism-based; settings: TDE = time-dependent effect; how it was run: as §2
# [7] = system: Hep 3B2; test: Antitumor activity against human Hep3B cells xenografted in BALB/c nude mouse assessed as inhibition of tumor growth administered at 7.5 mg/kg, po qd for 5 times per week for 4 weeks
# [8] = system: Hep 3B2; test: Antitumor activity against human Hep3B cells xenografted in iv dosed BALB/c nude mouse assessed as inhibition of tumor growth administered qd for 5 times per week for 4 weeks measured on day 28; assay type: functional, organism-based; how it was run: as §2
# [9] = system: Hep 3B2; test: Antitumor activity against human Hep3B cells xenografted in BALB/c nude mouse assessed as inhibition of tumor growth administered at 7.5 to 30 mg/kg, iv qd for 5 times per week for 4 weeks; assay type: functional, organism-based; settings: TDE = time-dependent effect; how it was run: as §2
# [10] = system: Hep 3B2; test: Antitumor activity against human Hep3B cells xenografted in po dosed BALB/c nude mouse assessed as inhibition of tumor growth administered qd for 5 times per week for 4 weeks measured on day 28; assay type: functional, organism-based; how it was run: as §2
# [11] = system: Mus musculus; test: Toxicity in human Hep3B cells xenografted BALB/c nude mouse assessed as change in body weight at 7.5 to 30 mg/kg, po qd for 5 times per week for 4 weeks measured on day 28; assay type: organism-based, Hep 3B2; parameters: dose 7.5-30 mg/kg, route oral; settings: in vivo, 672 h
# How it was run: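 Male Balb/c nude mice, 4-6 weeks old and 18-20 g, were housed under SPF conditions. Each received 2 × 10^6 Hep3B cells in 0.1 mL s.c. into the right flank. Once tumors exceeded 100 mm3 (day 0), animals were grouped and dosed orally once daily, 5 days/week for 4 weeks. Body weight and tumor size were recorded every 7 days up to day 28.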
# [12] = system: Hep 3B2; test: Antitumor activity against human Hep3B cells xenografted in BALB/c nude mouse assessed as inhibition of complete tumor growth administered at 30 mg/kg, po qd for 5 times per week for 4 weeks; assay type: functional, organism-based; parameters: dose 30 mg/kg; how it was run: as §2
SMILES,pIC50 [1],pIC50 [2],pIC50 [3],pIC50 [4],Activity [5],Activity [6],Activity [7],Activity [8],Activity [9],Activity [10],Activity [11],Activity [12]
COc1ccc2[nH]c(-c3ccc(F)cc3)cc(=O)c2c1OC,< 4.70,< 4.70,< 4.70,5.70,,,,,,,,
O=c1cc(-c2ccccc2F)[nH]c2ccc(O)c(O)c12,5.41,5.39,6.22,6.30,,,,,,,,
COc1ccc2[nH]c(-c3ccccc3F)cc(=O)c2c1O,7.30,6.96,7.30,7.15,,,,,,,,
COc1ccc2[nH]c(-c3cccc(F)c3)cc(=O)c2c1OC,5.59,5.46,5.92,5.89,,,,,,,,
COc1cc2c(=O)cc(-c3cccc(F)c3)[nH]c2cc1O,5.28,5.32,5.96,6.05,,,,,,,,
O=c1cc(-c2cccc(F)c2)[nH]c2ccc(O)c(O)c12,5.16,5.21,5.09,6.52,,,,,,,,
O=c1cc(-c2ccccc2F)[nH]c2ccc3c(c12)OCO3,5.72,5.35,5.68,6.00,,,,,,,,
COc1ccc2[nH]c(-c3ccc(F)cc3)cc(=O)c2c1O,4.96,5.06,5.62,5.74,,,,,,,,
O=c1cc(-c2ccccc2F)[nH]c2cc3c(cc12)OCO3,6.89,6.85,6.82,7.10,,,,,,,,
O=c1cc(-c2ccc(F)cc2)[nH]c2ccc(O)c(O)c12,4.00,4.00,< 4.00,4.41,,,,,,,,
COc1cc2c(=O)cc(-c3ccc(F)cc3)[nH]c2cc1O,< 4.00,< 4.00,< 4.00,4.42,,,,,,,,
COc1ccc2[nH]c(-c3cccc(F)c3)cc(=O)c2c1OP(=O)([O-])[O-].[Na+].[Na+],,,,,Active,tde,Active,Dose-dependent effect,tde,Dose-dependent effect,Non-toxic,Active
COc1ccc2[nH]c(-c3ccccc3F)cc(=O)c2c1OC,< 4.70,< 4.70,< 4.70,5.43,,,,,,,,
COc1cc2c(=O)cc(-c3ccccc3F)[nH]c2cc1O,5.28,5.36,5.24,5.89,,,,,,,,
O=c1cc(-c2cccc(F)c2)[nH]c2ccc3c(c12)OCO3,5.62,5.49,5.60,6.15,,,,,,,,
O=c1cc(-c2ccc(F)cc2)[nH]c2ccc3c(c12)OCO3,< 5.00,< 5.00,< 5.00,< 5.00,,,,,,,,
